Data from publication PMC5903019 (International Journal of Pharmaceutical Investigation, 2017).
In brackets after ≈: the same amount, converted by molar mass. Where two headings read alike, the source gives them in different places. One block for each compound: values may come before it.

Experiments:
[1] = Saturation solubility of EAPB0503 in solvents by HPLC; type: physicochemical; settings: for solubility: thermodynamic from solid
Procedure, shortened: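 Solvents, including purified water, were saturated with solid test compound and centrifuged at 5000 g for 5 min. The supernatant was quantified by HPLC on a C8 column using acetonitrile/2 mM ammonium formate pH 3 at 0.6 mL/min with a 12 min run. The column was held at 20°C and detection was by UV. Calibration used DMSO standards from 50–1000 μg/mL.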

[2] = Solubility screening of EAPB0503 in oils; type: physicochemical
Procedure, shortened: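 5 mg of test compound was added to 1 g of pharmaceutical-grade oil ([…], castor, olive, soybean or sesame). Samples were magnetically stirred for 24 h at 20°C and then checked for complete solubilization.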

[3] = Thermogravimetric analysis; type: physicochemical
Procedure, shortened: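 Thermogravimetric analysis of a 5.0 ± 0.5 mg sample in a ceramic pan under nitrogen at 2 bars. The sample was heated from 20°C to 350°C at 10°C/min to obtain the degradation temperature.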

A375 cell line = settings: cited from earlier work
tubulin polymerization = settings: cited from earlier work
[4] = rats, i.p.; cited from earlier work
[5] = cited from earlier work
[6] = cited from earlier work; remark: listed apart in the source

Maximum concentration (solubility) ([1]; Purified water): <0.1 mg/mL | solubility ([1]; dimethyl sulfoxide, organic solvent or mixture): 16.6 mg/mL (≈ 54.5 mM) | solubility ([1]; dimethylacetamide, organic solvent or mixture): 24.8 mg/mL (≈ 81.5 mM) | solubility ([1]; phosphate buffered saline, aqueous buffer): < 0.1 mg/mL | solubility ([1]; purified water, water): < 0.1 mg/mL | Solubility in Labrafac WL 139 ([2]; Labrafac WL 139): higher than 12 mg/g | solubility at 24 h ([2]; Labrafac WL 1349 (semi-synthetic oil), oil or lipid, thermodynamic from solid): 12 mg/mL (≈ 39.4 mM) | Concentration obtainable in vegetable oils ([2]; castor, olive, soybean and sesame oils): ≤ 1000 µg/mL | Solubilization in vegetable oils ([2]; castor, olive, soybean and sesame oils, 5 mg/mL, room temperature): not complete | Degradation temperature (TGA) [3]: 347 °C | Degradation temperature onset (TGA) ([3]; onset): 210 °C
Compound: CNc1nc2ccccc2n2c(-c3cccc(OC)c3)cnc12 [EAPB0503, 1-[3-methoxyphenyl]-N-methylimidazo [1,2-a] quinoxalin-4-amine]
IC50 (A375 cell line; A375 cell line growth): 200 nM | Fold increase activity compared to EAPB0203 (A375 cell line; in vitro activity, human melanoma cell lines): 9 | Inhibition of the tubulin polymerization (tubulin polymerization): potent inhibition | Bioavailability after intraperitoneal administration [4]: 35%

Compound: CC(=O)O[C@@]12CO[C@@H]1C[C@H](O)[C@@]1(C)C(=O)[C@H](O)C3=C(C)[C@@H](OC(=O)[C@H](O)[C@@H](NC(=O)OC(C)(C)C)c4ccccc4)C[C@@](O)([C@@H](OC(=O)c4ccccc4)[C@H]21)C3(C)C [docetaxel]
Drug loading in LNC ([5]; encapsulated in LNC): 2 mg/mL

Compound: COc1cc([C@@H]2c3cc4c(cc3[C@@H](O[C@@H]3O[C@@H]5CO[C@@H](C)O[C@H]5[C@H](O)[C@H]3O)[C@H]3COC(=O)[C@H]23)OCO4)cc(OC)c1O [etoposide]
Water solubility [6]: 0.978 mg/mL | Drug efficiency (encapsulation) in LNC ([5]; formulated in LNC): 56.7 ± 21.3% | Drug loading in LNC ([5]; formulated in LNC): 6.5 ± 3.0 mg/g

Compound: CC(=O)O[C@H]1C(=O)[C@@]2(C)[C@H]([C@H](OC(=O)c3ccccc3)[C@]3(O)C[C@H](OC(=O)[C@H](O)[C@@H](NC(=O)c4ccccc4)c4ccccc4)C(C)=C1C3(C)C)[C@]1(OC(C)=O)CO[C@@H]1C[C@@H]2O [paclitaxel]
Drug loading in LNC ([5]; encapsulated in LNC): 4 mg/mL
